# Measurements taken from PMC11814085 (Scientific Reports, 2025).
# pKi: −log10 of the molar value. Square brackets hold non-standard residues; d marks the D form. Peptide text beside a SMILES is read from it. * marks the point of attachment. Dolaproine = CO[C@@H]([C@@H]1CCCN1)[C@@H](C)C(=O)O; Dil = CC[C@H](C)[C@H](NC)[C@@H](CC(=O)O)OC; Doe = c1ccc(C[C@H](N*)c2nccs2)cc1; X1 = C[C@@H](N*)[C@@H](O)c1ccccc1; NMeV = CN[C@H](C(=O)O)C(C)C
# How the values were obtained:
# [1] = test system: TNBC cell lines and LSECs; experiment: GR analysis, comparison across cell lines/type; format: cell-based
# [2] = test system: TNBC cancer cell lines and LSEC; experiment: Cellular partitioning and in vitro therapeutic index across cell lines/type; format: in vitro ADME; details: range over cancer cell lines
# [3] = test system: tubulin; details: cell free system; cited from earlier work
# [4] = test system: MDA-MB-468 cells; experiment: CTG assay in presence and absence of P-gp inhibitor; format: cell-based
# Procedure, shortened: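 MDA-MB-468 cells were seeded at their pre-optimized density and allowed to adhere for 24 h. They were then exposed continuously to 0–200nM test compound for 3 days, in parallel with and without 0.6 µM zosuquidar (P-gp inhibitor). Read-out was CellTiter-Glo 2.0 cellular ATP.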
# [5] = test system: P-gp; details: read-out: P-gp inhibition Ki; cited from earlier work
# [6] = test system: MDA-MB-468; experiment: Live cell imaging of growth, fluorescent nuclear marker; format: cell-based; details: MDA-MB-468, highest doses
# Procedure, shortened: (§1)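 Cells were transfected with a red fluorescent nuclear marker. Growth in the presence of test compound was followed longitudinally by live-cell imaging of nuclei, as a check independent of the CellTiter-Glo endpoint.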
# [7] = test system: HCC1937; experiment: as above; format: cell-based
# Procedure, shortened: as §1
structure (smiles),measurement,setting,value
"CC[C@H](C)[C@@H]([C@@H](CC(=O)N1CCC[C@H]1[C@H](OC)[C@@H](C)C(=O)N[C@@H](Cc1ccccc1)c1nccs1)OC)N(C)C(=O)[C@@H](NC(=O)[C@@H](NC)C(C)C)C(C)C [MMAD, Monomethyl auristatin D] (H-[NMeV]V[Dil][Dolaproine]-Doe)","GR50, fold lower than MMAE","[1]; media GR50, across cell lines/type",6-31 x
same,"in vitro therapeutic index (TI), ratio of intracellular GR50 in LSEC to that in the cancer cell lines",[2],12–244 x
"CC[C@H](C)[C@@H]([C@@H](CC(=O)N1CCC[C@H]1[C@H](OC)[C@@H](C)C(=O)N[C@@H](Cc1ccccc1)C(=O)O)OC)N(C)C(=O)[C@@H](NC(=O)[C@@H](NC)C(C)C)C(C)C [MMAF, monomethyl auristatin F] (H-[NMeV]V[Dil][Dolaproine]F-OH)","tubulin binding affinity, fold better than MMAE",[3],~ 5 x
O[C@@H](COc1cccc2ncccc12)CN1CCN([C@@H]2c3ccccc3[C@@H]3[C@H](c4ccccc42)C3(F)F)CC1 [Zosuquidar],effect of P-gp inhibitor by itself on cell growth,"[4]; auristatin free MDA-MB-468 cells, 0.6 µM",did not have undesired effect on cell growth
same,pKi,[5],7.22
"CC[C@H](C)[C@@H]([C@@H](CC(=O)N1CCC[C@H]1[C@H](OC)[C@@H](C)C(=O)N[C@H](C)[C@@H](O)c1ccccc1)OC)N(C)C(=O)[C@@H](NC(=O)[C@@H](NC)C(C)C)C(C)C [MMAE, Monomethyl auristatin E] (H-[NMeV]V[Dil][Dolaproine]-X1)","GR50 in LSECs, fold higher than in cancer cell lines","[1]; media GR50, LSECs versus cancer cell lines",3-21 x
same,"in vitro therapeutic index (TI), ratio of intracellular GR50 in LSEC to that in the cancer cell lines",[2],3-60 x
same,dose response in presence and absence of P-gp efflux pump inhibitor,"[4]; MDA-MB-468, with and without 0.6 µM Zosuquidar",nearly identical dose response
same,cell growth in live cell imaging,[6],completely inhibited
same,cell growth in live cell imaging,[7],only marginal inhibition
